Only some compounds are listed: those with a hit (about 2.6% of all), similar ones and a draw of the others.
STEP inh – STEP (human) phosphatase inhibition; P54829; hit rate 0.25% among 360,000; recombinant STEP, OMFP fluorogenic substrate, fluorescence; inhibition, % at 20 µM;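 active = inhibition at 20 µM, scaled per plate between control wells, above about 37%, limit read from the data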;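 also: 0% = DMSO with enzyme and substrate and 100% = substrate only without enzyme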
Target sequence (P54829 whole entry, looked up): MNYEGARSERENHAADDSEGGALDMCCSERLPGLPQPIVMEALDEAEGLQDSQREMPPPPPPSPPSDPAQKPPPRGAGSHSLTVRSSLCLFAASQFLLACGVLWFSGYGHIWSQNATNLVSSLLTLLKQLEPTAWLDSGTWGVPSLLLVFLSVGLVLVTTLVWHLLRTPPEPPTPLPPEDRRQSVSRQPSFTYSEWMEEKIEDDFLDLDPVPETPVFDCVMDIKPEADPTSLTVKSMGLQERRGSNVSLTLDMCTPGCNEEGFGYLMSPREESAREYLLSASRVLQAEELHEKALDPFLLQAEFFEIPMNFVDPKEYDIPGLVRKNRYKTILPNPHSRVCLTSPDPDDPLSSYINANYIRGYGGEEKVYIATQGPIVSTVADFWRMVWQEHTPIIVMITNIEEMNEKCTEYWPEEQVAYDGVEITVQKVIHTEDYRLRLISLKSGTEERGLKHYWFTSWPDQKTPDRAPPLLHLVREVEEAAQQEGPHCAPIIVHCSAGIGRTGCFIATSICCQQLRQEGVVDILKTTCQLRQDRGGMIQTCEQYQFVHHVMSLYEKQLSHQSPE
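System: STEP (striatal-enriched tyrosine phosphatase) enzyme, cell-free; medium: Bis-Tris pH 6.0 buffer with DTT, detergent; dosing: 20 µM, 1% DMSO; times: reaction 20 min, ambient temperature; detection: fluorescence, 480/540 nm; read-out basis: normalized % inhibition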
NadD block – blocks S. aureus nicotinate mononucleotide adenylyltransferase; AID 602399; purified NadD enzyme, colorimetric absorbance read-out; hit rate 0.78% among 360,000; inhibition, % at 20 µM; in the data active = inhibition above about 26%
LMPTP block – LMPTP (human) inhibition; P24666; recombinant LMPTP-A, OMFP fluorogenic substrate, fluorescence intensity; inhibition, % at 20 µM; hit rate 0.22% among 360,000;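 active = compounds that cut the enzyme signal by at least half of the control window in the single-dose screen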;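 also: plate controls were DMSO wells with enzyme plus substrate for no effect and substrate without enzyme for full effect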
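Test system – LMPTP-A enzyme · Amount – LMPTP-A at 0.625 nM final in the reaction · Buffer or medium – Bis-Tris pH 6.0, DTT, detergent · Reagent – OMFP 400 µM · Doses – single 20 µM dose · Schedule – reaction 50 min, room temperature, dark · Detection – fluorescence intensity of OMFP turnover product · Evaluation – percent inhibition versus substrate-only and uninhibited controls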
Scp1 inh – inhibitors of human Scp-1 phosphatase; Q9GZU7; Recombinant Scp1, phosphopeptide, malachite green phosphate absorbance; inhibition, % at 20 µM; hit rate 0.88% among 340,000; AID 493091;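 active = inhibition above about 50% at 20 µM, limit read from the data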;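 also: plate controls were DMSO wells with enzyme for no effect and wells lacking enzyme for full effect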
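Test system – truncated SCP-1 phosphatase (76-261aa) · Reagent – Phosphorylated 17-residue peptide substrate · Incubation – 45 min room-temperature reaction, 5 min colour, 30 min stabiliser · Detection – colorimetric phosphate reagent with accelerator and stabiliser, absorbance at 630 nm · Measure – % inhibition at 20 µM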
rCAG RNA binder – molecules binding r(CAG) RNA repeats | r(CAG) RNA repeat, TO-PRO-1 dye displacement fluorescence | inhibition, % at 3 µM | hit rate 1.3% among 370,000;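 active = inhibition above the plate cutoff, the mean of all test compounds on that plate plus 3 SD, cut at about 35% in these data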;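 also: 0% = DMSO alone and 100% = 100 µM mitoxantrone as full dye displacement; higher means more dye released from RNA so lower well fluorescence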
rCAG binder conf – r(CAG) RNA repeat binding, confirmation | shares compounds with rCAG RNA binder | TO-PRO-1 dye displacement fluorescence | inhibition, % at 3 µM | hit rate 70% among 4,300 | AID 652065;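 active = inhibition above a per-plate cutoff, the mean inhibition of sample wells plus 3 SD, cut at about 35% in these data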;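 also: loss of TO-PRO-1 fluorescence as compound displaces dye from 1x1 AA loop RNA; 0% = DMSO only wells and 100% = 100 µM mitoxantrone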
DNA CAG counter – counter-screen for rCAG RNA binders: DNA CAG dye complex inhibitors | shares compounds with rCAG RNA binder | d(CAG) DNA oligo TO-PRO-1 dye displacement, fluorescence | inhibition, % at 3 µM | hit rate 94% among 4,300 | AID 652068;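 active = inhibition above its plate's cutoff, the mean test-well inhibition plus 3 SD, cut at about 4.8% in these data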;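 also: 0% = DNA dye mix with DMSO and 100% = 100 µM mitoxantrone; hits displace the dye from DNA and so lower well fluorescence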
The depositor's hits bear a star.

CCOC1=C2CN(S(=O)(=O)c3ccc(C)cc3)[C@@H](c3cccc4ccccc34)C[C@H]2[C@H]2C(=O)N(c3ccccc3)C(=O)[C@H]2C1 was read as STEP inh 2, NadD block 11, LMPTP block 0 and rCAG RNA binder 5.
`CCCCc1ccc(S(=O)(=O)NC(=O)C2(C)CCN2C(=O)c2cccc(F)c2)cc1` (centres undefined) gave STEP inh -2, NadD block 0, LMPTP block -3, rCAG RNA binder 37*, rCAG binder conf 30 and DNA CAG counter 6.5*.
For O=C(COC(=O)CCN1C(=O)/C(=C\C=C\c2ccccc2)SC1=S)Nc1cc(F)ccc1F the results were STEP inh 3, NadD block 35*, LMPTP block 5, Scp1 inh -6, rCAG RNA binder 38*, rCAG binder conf 28 and DNA CAG counter 14*.
CC(=O)N1CCC(N(CCN2CCOCC2)C(=S)Nc2ccc(C)cc2C)CC1 was read as STEP inh 6, NadD block 1, LMPTP block 1, Scp1 inh -2 and rCAG RNA binder 0.
`Cn1c(=NC(=O)c2ccc(S(=O)(=O)N3CCCc4ccccc43)cc2)sc2cc(S(C)(=O)=O)ccc21` gave STEP inh 3, NadD block 14, LMPTP block -2, Scp1 inh -8 and rCAG RNA binder 3.
`Cc1ccc(Nc2nc(=O)c3cc([N+](=O)[O-])ccc3s2)cc1` gave STEP inh 4, NadD block 21, LMPTP block 14, Scp1 inh 29 and rCAG RNA binder 5.
Screening O=S1(=O)N[C@@H](Cc2ccccc2)COc2cc(N3CCOCC3)ccc21 returned rCAG RNA binder 2.
CC(=O)c1ccc(NC(=S)N2CCN(CCO)CC2)cc1 was read as STEP inh 0, NadD block 0, LMPTP block -2, Scp1 inh -8 and rCAG RNA binder -2.
`O=C(Nc1nnc(SCc2cccc3ccccc23)s1)C1COc2ccccc2O1` (centres undefined) gave STEP inh -1, NadD block 6, LMPTP block 0, Scp1 inh -8, rCAG RNA binder 50*, rCAG binder conf 40* and DNA CAG counter 8.2*.
For Cc1ccc(C(=O)N/C(=C\c2ccc(Br)cc2)c2nc(=S)[nH][nH]2)cc1 the results were STEP inh -4, NadD block 15, LMPTP block 3, Scp1 inh -10, rCAG RNA binder 41*, rCAG binder conf 53* and DNA CAG counter 23*.
Screening O=C(O)CN1C(=O)/C(=C\c2cc(Br)ccc2OCc2ccccc2Cl)SC1=S returned STEP inh 15, NadD block 16, LMPTP block 16, Scp1 inh 34, rCAG RNA binder 78*, rCAG binder conf 93* and DNA CAG counter 75*.
Screening O=C(N/C(=C/c1cccc(Br)c1)c1nc(=S)[nH][nH]1)c1ccccc1 returned STEP inh -2, NadD block 5, LMPTP block 2, Scp1 inh -13 and rCAG RNA binder 30.
`Cc1ccc(C)c(OC(C)C(=O)Nc2ccc(S(=O)(=O)Nc3nccs3)cc2)c1` (centres undefined) gave STEP inh -4, NadD block 9, LMPTP block 0, Scp1 inh -10, rCAG RNA binder 55*, rCAG binder conf 48* and DNA CAG counter 18*.
Cc1c(CCCC(=O)O)sc(N)c1C(=O)c1cccc(C(F)(F)F)c1 was read as STEP inh 1, NadD block 4, LMPTP block 0, Scp1 inh -6, rCAG RNA binder 47*, rCAG binder conf 27 and DNA CAG counter 5.0*.
Screening CC(Oc1ccc(Cl)cc1)C(=O)Nc1ccc(S(=O)(=O)Nc2nccs2)cc1 (centres undefined) returned STEP inh 0, NadD block 4, LMPTP block 1, Scp1 inh -5, rCAG RNA binder 44*, rCAG binder conf 36* and DNA CAG counter 11*.
CC1(C)S[C@@H]2[C@H](NC(=O)[C@H](N)c3ccc(O)cc3)C(=O)N2[C@H]1C(=O)O was read as STEP inh -3, NadD block 5, LMPTP block -8, Scp1 inh -3 and rCAG RNA binder 24.
